From ChEMBL document CHEMBL1155278, “3,4-Diaryl-isoxazoles and -imidazoles as potent dual inhibitors of p38alpha mitogen activated protein kinase and casein kinase 1delta” (J Med Chem, 2009)
pIC50: −log10 of the molar value. The source made the active and inactive calls. The rule behind the calls is not given here.

Columns and labels:
[1] = biological target: T1, Serine/threonine-protein kinase TBK1 (Homo sapiens) (UniProt Q9UHD2); experiment: Inhibition of TBK1 assessed as residual activity at 0.1 uM by Cherenkov counting relative to control in presence of 50 uM ATP
T1 sequence (whole entry): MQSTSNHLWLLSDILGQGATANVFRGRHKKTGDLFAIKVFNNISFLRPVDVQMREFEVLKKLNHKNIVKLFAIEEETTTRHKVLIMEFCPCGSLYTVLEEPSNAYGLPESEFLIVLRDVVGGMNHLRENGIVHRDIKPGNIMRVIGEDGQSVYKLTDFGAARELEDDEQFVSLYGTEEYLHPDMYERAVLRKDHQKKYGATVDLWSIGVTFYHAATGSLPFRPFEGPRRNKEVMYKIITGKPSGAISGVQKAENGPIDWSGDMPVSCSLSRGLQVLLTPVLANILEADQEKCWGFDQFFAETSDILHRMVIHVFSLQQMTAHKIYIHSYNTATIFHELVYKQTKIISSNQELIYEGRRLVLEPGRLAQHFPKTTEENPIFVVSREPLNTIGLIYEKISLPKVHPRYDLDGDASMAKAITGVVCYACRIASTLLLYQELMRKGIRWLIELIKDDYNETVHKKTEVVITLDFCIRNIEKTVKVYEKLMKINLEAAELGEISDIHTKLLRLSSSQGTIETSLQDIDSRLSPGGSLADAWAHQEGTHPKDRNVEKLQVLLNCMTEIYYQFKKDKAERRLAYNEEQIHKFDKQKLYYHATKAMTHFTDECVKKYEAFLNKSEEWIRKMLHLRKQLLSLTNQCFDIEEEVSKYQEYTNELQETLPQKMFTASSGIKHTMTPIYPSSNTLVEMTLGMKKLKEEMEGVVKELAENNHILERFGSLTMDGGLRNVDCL
Outline: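 Single-concentration screen at 0.1 μM in a 76-kinase panel. ATP for each kinase was set near its Km for ATP. Residual activity is given as a percentage of control assays without compound, mean of n = 3 ± SD.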

[2] = Inhibition of AMPK assessed as residual activity at 0.1 uM by Cherenkov counting relative to control in presence of 50 uM ATP
Outline: (§1)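 Single-concentration screen at 0.1 µM across a panel of 76 protein kinases. Each kinase was run at an ATP concentration approximating its ATP Km. Results are % mean residual activity versus control assays without compound (n = 3 ± SD).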

[3] = biological target: Calcium/calmodulin-dependent protein kinase kinase 2 (Homo sapiens) (UniProt Q96RR4); experiment: Inhibition of CAMKKbeta assessed as residual activity at 0.1 uM by Cherenkov counting relative to control; outline: as §1
[4] = biological target: T2, Casein kinase I isoform delta (Homo sapiens, UniProt P48730); experiment: Inhibition of recombinant CK1delta kinase domain at 5 nM by ATP competitive binding assay
Target sequence in this assay (P48730 whole entry, looked up, the tested form may be a part, canonical isoform): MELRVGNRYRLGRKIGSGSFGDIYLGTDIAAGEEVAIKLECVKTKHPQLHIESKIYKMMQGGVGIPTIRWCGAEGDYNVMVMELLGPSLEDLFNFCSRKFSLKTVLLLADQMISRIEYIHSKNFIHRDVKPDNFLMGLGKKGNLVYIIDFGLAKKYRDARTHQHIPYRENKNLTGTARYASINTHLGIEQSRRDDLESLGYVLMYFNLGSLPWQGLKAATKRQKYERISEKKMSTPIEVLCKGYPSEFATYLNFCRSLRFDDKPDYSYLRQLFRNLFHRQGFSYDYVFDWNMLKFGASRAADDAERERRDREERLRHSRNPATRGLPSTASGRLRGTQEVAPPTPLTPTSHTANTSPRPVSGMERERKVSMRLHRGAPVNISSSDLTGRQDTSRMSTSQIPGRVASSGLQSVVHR

[5] = Cell cycle arrest in human AC1-M88 cells assessed as accumulation at G1 phase at 0.38 uM after 48 hrs by propidium iodide staining-based FACS analysis; assay type: functional
[6] = Cell cycle arrest in human AC1-M88 cells assessed as accumulation at subG1 phase at 0.38 uM after 48 hrs by propidium iodide staining-based FACS analysis; assay type: functional
[7] = Inhibition of PKA assessed as residual activity at 0.1 uM by Cherenkov counting relative to control in presence of 20 uM ATP
Outline: (§2)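 Single-concentration selectivity screen at 0.1 μM against a panel of 76 protein kinases. Each kinase was run at an ATP level approximating its Km for ATP. Output is mean residual activity as % of the control assay without compound, n = 3 ± SD.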

[8] = Cell cycle arrest in human AC1-M88 cells assessed as accumulation at S phase at 0.38 uM after 48 hrs by propidium iodide staining-based FACS analysis; assay type: functional
[9] = Inhibition of PHK assessed as residual activity at 0.1 uM by Cherenkov counting relative to control; outline: as §2
[10] = biological target: Casein kinase I isoform delta (Rattus norvegicus) (UniProt Q06486); conditions: 5 nM
[11] = tested on: Casein kinase I isoform delta (Rattus norvegicus), Q06486 [M82F]; conditions: 5 nM
[12] = biological target: Mitogen-activated protein kinase 8 (Homo sapiens) (UniProt P45983); experiment: Inhibition of JNK1 assessed as residual activity at 0.1 uM by Cherenkov counting relative to control in presence of 20 uM ATP; outline: as §2
[13] = Cell cycle arrest in human AC1-M88 cells assessed as accumulation at G1 phase at 0.26 uM after 48 hrs by propidium iodide staining-based FACS analysis; assay type: functional
Outline: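 AC1-M88 cells (extravillous trophoblast fused with the Jeg-3 choriocarcinoma mutant AC1-1) were grown in DMEM/F-12 with 10% FCS at 37 °C in humidified 5% CO2. Cells were exposed to compound for 48 h alongside a DMSO control (0.004% final), then fixed and stained with propidium iodide. Cell cycle was read by flow cytometry with the Cycle Test Plus kit.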

[14] = biological target: T2, Casein kinase I isoform delta; experiment: Inhibition of recombinant CK1delta kinase domain at 10 nM by ATP competitive binding assay
Target sequence in this assay (P48730 whole entry, looked up, the tested form may be a part, canonical isoform): as above

[15] = Cell cycle arrest in human AC1-M88 cells assessed as accumulation at subG1 phase at 0.26 uM after 48 hrs by propidium iodide staining-based FACS analysis; assay type: functional
[16] = Cell cycle arrest in human AC1-M88 cells assessed as accumulation at S phase at 0.26 uM after 48 hrs by propidium iodide staining-based FACS analysis; assay type: functional
[17] = Cell cycle arrest in human AC1-M88 cells assessed as accumulation at G2 phase at 0.26 uM after 48 hrs by propidium iodide staining-based FACS analysis; assay type: functional
[18] = biological target: Casein kinase I isoform delta (Rattus norvegicus) (UniProt Q06486); experiment: Inhibition of GST-fused rat CK1delta at 10 nM by Cherenkov counting in presence of 20 uM ATP
[19] = biological target: Mitogen-activated protein kinase 10 (Homo sapiens) (UniProt P53779); experiment: Inhibition of JNK3 at 10 uM by Cherenkov counting in presence of 20 uM ATP
[20] = biological target: Myosin light chain kinase, smooth muscle (Homo sapiens) (UniProt Q15746); experiment: Inhibition of smooth muscle MLCK assessed as residual activity at 10 uM by Cherenkov counting relative to control in presence of 50 uM ATP
Outline: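 Single-concentration profiling at 10 μM in a 78-kinase panel. Kinase activity is expressed as a percentage of control assays run without compound.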

[21] = biological target: T2, Casein kinase I isoform delta; experiment: Inhibition of CK1delta by Cherenkov counting in presence of 20 uM ATP
[22] = biological target: Aurora kinase B (Homo sapiens) (UniProt Q96GD4); experiment: Inhibition of Aurora B assessed as residual activity at 10 uM by Cherenkov counting relative to control in presence of 20 uM ATP
Outline: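 Single-point profiling at 10 µM in a panel of 78 protein kinases. Kinase activity is expressed as a percentage relative to control assays without compound.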

[23] = biological target: Serine/threonine-protein kinase PAK 4 (Homo sapiens) (UniProt O96013); experiment: Inhibition of PAK4 assessed as residual activity at 10 uM by Cherenkov counting relative to control in presence of 5 uM ATP
Serine/threonine-protein kinase PAK 4 (Homo sapiens), sequence (O96013 whole entry, looked up): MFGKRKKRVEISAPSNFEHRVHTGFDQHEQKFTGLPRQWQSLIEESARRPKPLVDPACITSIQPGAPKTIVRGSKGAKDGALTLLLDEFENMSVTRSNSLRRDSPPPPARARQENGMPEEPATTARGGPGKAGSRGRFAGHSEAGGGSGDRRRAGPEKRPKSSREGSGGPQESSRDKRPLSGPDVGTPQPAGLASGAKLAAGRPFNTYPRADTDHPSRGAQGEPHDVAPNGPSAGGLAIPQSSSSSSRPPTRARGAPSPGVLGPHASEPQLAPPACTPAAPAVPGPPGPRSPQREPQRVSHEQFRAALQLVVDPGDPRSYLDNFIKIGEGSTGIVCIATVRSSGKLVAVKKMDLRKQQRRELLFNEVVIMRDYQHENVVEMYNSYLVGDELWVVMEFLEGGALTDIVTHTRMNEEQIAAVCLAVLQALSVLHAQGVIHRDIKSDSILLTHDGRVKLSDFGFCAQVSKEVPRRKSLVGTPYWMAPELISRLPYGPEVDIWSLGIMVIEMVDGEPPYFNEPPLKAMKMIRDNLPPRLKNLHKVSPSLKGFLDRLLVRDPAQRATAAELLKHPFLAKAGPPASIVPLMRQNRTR

Aurora kinase B (Homo sapiens), sequence (Q96GD4 whole entry): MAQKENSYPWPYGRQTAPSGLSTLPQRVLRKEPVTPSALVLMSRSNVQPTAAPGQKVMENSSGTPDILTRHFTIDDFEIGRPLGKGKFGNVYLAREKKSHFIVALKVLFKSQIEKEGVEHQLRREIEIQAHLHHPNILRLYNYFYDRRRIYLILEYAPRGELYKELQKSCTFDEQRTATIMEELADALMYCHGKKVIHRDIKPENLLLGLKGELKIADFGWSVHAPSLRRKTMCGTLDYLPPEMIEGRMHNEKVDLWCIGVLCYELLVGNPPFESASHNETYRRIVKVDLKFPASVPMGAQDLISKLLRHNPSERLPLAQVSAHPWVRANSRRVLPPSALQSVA
Calcium/calmodulin-dependent protein kinase kinase 2 (Homo sapiens), sequence (Q96RR4 2-588 limits assumed): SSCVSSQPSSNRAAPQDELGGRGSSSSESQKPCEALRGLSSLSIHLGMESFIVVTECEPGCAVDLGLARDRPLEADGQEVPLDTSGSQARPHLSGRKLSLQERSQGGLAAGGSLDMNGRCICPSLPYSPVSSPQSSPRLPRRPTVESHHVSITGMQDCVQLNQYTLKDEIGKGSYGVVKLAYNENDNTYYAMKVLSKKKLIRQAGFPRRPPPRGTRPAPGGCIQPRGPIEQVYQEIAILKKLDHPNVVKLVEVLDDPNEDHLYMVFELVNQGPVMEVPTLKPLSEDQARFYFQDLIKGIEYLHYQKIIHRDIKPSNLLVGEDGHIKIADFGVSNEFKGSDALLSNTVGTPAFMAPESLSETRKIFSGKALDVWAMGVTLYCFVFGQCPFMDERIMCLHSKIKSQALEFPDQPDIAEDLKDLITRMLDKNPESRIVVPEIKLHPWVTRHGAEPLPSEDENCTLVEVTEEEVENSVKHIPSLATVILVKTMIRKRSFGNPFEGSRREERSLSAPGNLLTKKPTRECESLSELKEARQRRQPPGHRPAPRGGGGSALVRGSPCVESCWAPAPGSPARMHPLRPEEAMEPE
Mitogen-activated protein kinase 8 (Homo sapiens), sequence (P45983 whole entry): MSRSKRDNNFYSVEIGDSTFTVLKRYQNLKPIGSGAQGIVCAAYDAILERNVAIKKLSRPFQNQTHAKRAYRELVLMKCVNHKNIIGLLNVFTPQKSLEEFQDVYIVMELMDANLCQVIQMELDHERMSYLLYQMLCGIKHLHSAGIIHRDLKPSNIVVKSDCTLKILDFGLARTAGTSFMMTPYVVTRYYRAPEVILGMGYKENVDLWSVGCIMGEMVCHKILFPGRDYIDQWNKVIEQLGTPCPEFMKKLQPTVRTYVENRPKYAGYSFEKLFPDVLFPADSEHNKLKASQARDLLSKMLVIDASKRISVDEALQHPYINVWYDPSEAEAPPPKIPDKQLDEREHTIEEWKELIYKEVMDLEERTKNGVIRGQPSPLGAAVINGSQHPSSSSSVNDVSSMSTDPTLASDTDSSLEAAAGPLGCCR
Myosin light chain kinase, smooth muscle (Homo sapiens), sequence (Q15746 whole entry): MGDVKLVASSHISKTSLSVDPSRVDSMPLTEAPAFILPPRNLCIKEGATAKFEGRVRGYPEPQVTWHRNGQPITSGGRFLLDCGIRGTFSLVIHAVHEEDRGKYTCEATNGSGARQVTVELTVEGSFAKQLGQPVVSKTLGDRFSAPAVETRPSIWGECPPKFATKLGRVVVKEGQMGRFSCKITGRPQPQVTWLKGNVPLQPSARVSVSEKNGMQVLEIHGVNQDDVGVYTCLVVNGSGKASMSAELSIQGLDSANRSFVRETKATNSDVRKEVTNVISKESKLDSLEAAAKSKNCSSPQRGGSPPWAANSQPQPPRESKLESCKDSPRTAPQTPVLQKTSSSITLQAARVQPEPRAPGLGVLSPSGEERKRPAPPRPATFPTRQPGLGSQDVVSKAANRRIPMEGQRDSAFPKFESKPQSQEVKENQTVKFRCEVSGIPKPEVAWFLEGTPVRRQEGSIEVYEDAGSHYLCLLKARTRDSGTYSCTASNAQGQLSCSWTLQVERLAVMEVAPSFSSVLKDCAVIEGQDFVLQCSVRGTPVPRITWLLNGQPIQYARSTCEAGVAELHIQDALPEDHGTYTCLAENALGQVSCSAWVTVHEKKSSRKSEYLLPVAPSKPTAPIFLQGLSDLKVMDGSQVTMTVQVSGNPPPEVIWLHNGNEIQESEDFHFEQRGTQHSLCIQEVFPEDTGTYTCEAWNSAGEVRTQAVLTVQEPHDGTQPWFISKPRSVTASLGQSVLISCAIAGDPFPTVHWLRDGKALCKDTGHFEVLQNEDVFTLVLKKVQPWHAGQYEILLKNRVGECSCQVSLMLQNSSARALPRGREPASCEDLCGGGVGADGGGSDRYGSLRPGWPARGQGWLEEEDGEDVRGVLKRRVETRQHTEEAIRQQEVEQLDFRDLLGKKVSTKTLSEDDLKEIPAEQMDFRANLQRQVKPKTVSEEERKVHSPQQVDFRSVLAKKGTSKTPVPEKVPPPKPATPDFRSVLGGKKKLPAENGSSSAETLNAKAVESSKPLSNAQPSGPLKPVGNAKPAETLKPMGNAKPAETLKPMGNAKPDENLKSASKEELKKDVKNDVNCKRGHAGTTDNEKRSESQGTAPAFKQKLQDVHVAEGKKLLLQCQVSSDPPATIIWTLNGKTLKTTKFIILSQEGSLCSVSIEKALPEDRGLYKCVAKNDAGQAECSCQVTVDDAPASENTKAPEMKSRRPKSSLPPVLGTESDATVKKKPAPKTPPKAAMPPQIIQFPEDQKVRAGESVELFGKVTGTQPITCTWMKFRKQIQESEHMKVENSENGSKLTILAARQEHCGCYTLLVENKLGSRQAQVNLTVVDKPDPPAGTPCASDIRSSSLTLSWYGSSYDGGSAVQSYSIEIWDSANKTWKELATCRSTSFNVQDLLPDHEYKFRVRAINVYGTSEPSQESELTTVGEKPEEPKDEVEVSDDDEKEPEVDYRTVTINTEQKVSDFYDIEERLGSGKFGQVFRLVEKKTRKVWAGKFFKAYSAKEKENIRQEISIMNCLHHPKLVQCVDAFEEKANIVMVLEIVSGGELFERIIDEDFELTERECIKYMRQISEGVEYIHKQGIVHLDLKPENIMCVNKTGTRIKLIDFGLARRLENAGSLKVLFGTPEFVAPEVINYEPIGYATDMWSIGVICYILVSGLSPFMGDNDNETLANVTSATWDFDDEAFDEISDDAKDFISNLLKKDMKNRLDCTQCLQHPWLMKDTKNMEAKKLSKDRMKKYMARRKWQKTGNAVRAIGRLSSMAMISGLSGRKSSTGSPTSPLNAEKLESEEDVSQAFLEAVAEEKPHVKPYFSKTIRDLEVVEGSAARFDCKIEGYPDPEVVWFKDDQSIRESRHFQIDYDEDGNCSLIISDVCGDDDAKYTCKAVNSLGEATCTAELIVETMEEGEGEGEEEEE
Casein kinase I isoform delta (Rattus norvegicus), sequence (Q06486 whole entry, looked up, the tested form may be a part, canonical isoform): as the sequence (P48730 whole entry, looked up, the tested form may be a part, canonical isoform) above, with I381V counted along it

| Compound | Activity [1] | Activity [2] | Activity [3] | Activity [7] | Activity [9] | Activity [12] | Activity [20] | Activity [22] | Activity [23] | other results |
| --- | --- | --- | --- | --- | --- | --- | --- | --- | --- | --- |
| COc1ccc(/C=C/C(=O)Nc2cc(-c3[nH]c(SC)nc3-c3ccc(F)cc3)ccn2)c(OC)c1 | 103% | 92% | 88% | 84% | 99% | 90% | – | – | – | inhibition [4]: 18%; Activity [5]: 6.3%; Activity [6]: 87.1%; Activity [8]: 2.41%; inhibition [10]: Active; inhibition [11]: inactive |
| COc1ccc(/C=C/C(=O)Nc2cc(-c3[nH]c([S+](C)[O-])nc3-c3ccc(F)cc3)ccn2)c(OC)c1 (configuration not stated) | 106% | 99% | 92% | 92% | 102% | 53% | – | – | – | Activity [13]: 12%; inhibition [14]: 10%; Activity [15]: 77.1%; Activity [16]: 3.95%; Activity [17]: 5.32%; inhibition [18]: Active |
| CC(C)c1onc(-c2ccc(F)cc2)c1-c1ccncc1 | – | – | – | – | – | – | 99% | 101% | 106% | inhibition [19]: 72%; pIC50 [21]: 6.64 |
| CC(C)c1noc(-c2ccc(F)cc2)c1-c1ccncc1 | – | – | – | – | – | – | 110% | 22% | 107% | – |
